# CFTR F508del cor: correctors of CFTR F508del function in bronchial epithelial cells; CFBE cells, YFP halide quenching; stimulated with forskolin plus potentiator P3; % fluorescence drop versus neutral controls; activity (quench increase), % at 7.58 µM; hit rate 0.36% among 350,000; AID 720511;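 active means mean added fluorescence quench of at least 8% versus neutral control, with both replicates also reaching 8%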;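 further: cells transiently co-express mutant CFTR-F508del with the halide-sensitive YFP; corrector assay measuring rescue of mutant channel to the surface after 24 h compound exposure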
# ARNT-TACC3 inh: disrupts binding between human ARNT and TACC3; AID 623870; inhibition, % at 9.99 µM; hit rate 0.66% among 390,000; AlphaScreen His-ARNT PAS-B/GST-TACC3 binding, luminescence; TACC3 fragment carries E629A point mutation;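 active means mean inhibition of replicates at least 50% and at least half of replicates each reaching 50%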
# PGC1a acetyl inh: PGC1a acetylation modulation, inhibitor mode. inhibition, % at 15.6 µM. AID 651687. hit rate 0.17% among 350,000. U2OS PGC1a acetylation, AlphaScreen anti-acetyl-lysine; with virally co-expressed GCN5 acetyltransferase;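 active means every replicate shows inhibition of at least 40%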
# CAL PDZ FP-1: inhibitors of human CAL PDZ peptide binding; AID 602252; inhibition, % at 24.9 µM; purified CAL PDZ, TMR-peptide fluorescence polarization, 1 h; Q9HD26; hit rate 0.92% among 300,000;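 active means mean inhibition of at least 30% with at least half of replicates also reaching 30%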
# miR122 inh: blocks miR-122 activity in Huh7 sensor cells; Huh7 miR-122 Renilla luciferase sensor, 48 h; neutral wells = 0, positive control = 100; activation (reporter increase), % at 12.5 µM; hit rate 0.3% among 340,000;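 active means mean replicate activation score at least 90 and every replicate individually at or above 90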;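 further: higher luciferase means less miR-122 activity so hits act as miR-122 inhibitors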
# CAL PDZ FP-2: inhibitors of human CAL PDZ peptide binding | Q9HD26 | hit rate 0.02% among 330,000 | inhibition, % at 20 µM | purified CAL PDZ, TMR-peptide fluorescence polarization, 1 h | AID 504414;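 active means highest replicate inhibition of at least 40%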
#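 Material: tagged CAL PDZ domain; buffer or medium: 25 mM sodium phosphate pH 7.4, 150 mM NaCl, TCEP, IgG, Thesit; compound dosing: single point, 20 µM; schedule: 1 h incubation at room temperature before polarization reading; measured by: FP readout, S and P plane fluorescence; read-out basis: percent inhibition from loss of millipolarization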
# Hits are given with their value; 0 = inactive; ? = inconclusive; - = not tested or not shown; + = active, no number; ! = repeats disagree. Shown are actives, neighbours in structure and some others; about 1.7% of the full set was active somewhere.
SMILES,CFTR F508del cor,ARNT-TACC3 inh,PGC1a acetyl inh,CAL PDZ FP-1,miR122 inh,CAL PDZ FP-2
O=C(Nc1cccc(Cl)c1)N[C@@H]1CC[C@@H](CCNC(=O)C2CCC2)O[C@@H]1CO,0,0,0,-,-,-
C[C@@H]1CCCCO[C@H](CN(C)C(=O)CCCN(C)C)[C@H](C)CN([C@H](C)CO)C(=O)c2cc(NS(C)(=O)=O)ccc2O1,0,-,0,-,0,-
CN(C)C(=O)c1ccc(-c2ccc([C@@H]3[C@@H](CO)N4C(=O)CN(C(=O)C5CCC5)C[C@@H]34)cc2)cc1,0,-,0,-,-,-
COc1ccccc1NC(=O)C1CCN(C(=O)NCc2ccccc2)CC1,0,0,-,56,0,0
CCOC(=O)c1c(NC(=O)C2CCCCC2)sc2c1CCN(CC)C2,0,0,0,45,0,0
Cc1c(C(=O)N/N=C/c2ccncc2)nnn1-c1nonc1N,0,0,0,0,-,0
CC(C)(C)NC(=O)C[C@H]1C[C@H](C(=O)N2CCCCC2)[C@@]2(C)c3[nH]c4cc(-c5ccco5)ccc4c3CCN2C1=O,0,0,-,64.5,0,0
C[C@H](NC(=O)C[C@H]1C[C@H]2c3cc(NC(=O)C4CCC4)ccc3O[C@H]2[C@@H](CO)O1)c1ccccc1,0,0,0,-,0,-
O=C(C1CCCCC1)N1CC(=O)N2[C@@H](CO)[C@H](c3ccc(C#Cc4cccc(F)c4)cc3)[C@@H]2C1,9.6,-,0,-,-,-
C[C@H](CO)N1C[C@H](C)[C@@H](CN(C)C(=O)NC2CCCCC2)Oc2ncc(C#CCN(C)C)cc2C1=O,-,0,0,-,0,-
COc1ccc(NC(=O)Nc2ccc3c(c2)C(=O)N([C@@H](C)CO)C[C@H](C)[C@H](CN(C)C(=O)Nc2ccccc2)O3)cc1,0,0,0,-,0,-
COc1ccccc1N(CC(=O)N1CCCCC1C)S(=O)(=O)c1ccc(Cl)cc1 (stereo unspecified),0,-,0,-,128,-
CCCCOC(=O)/C(=C\c1ccc([N+](=O)[O-])o1)NC(=O)c1ccccc1,-,0,0,41,0,-
C[C@@H]1CCCCO[C@@H](CN(C)CC2CC2)[C@H](C)CN([C@@H](C)CO)C(=O)c2cc(NC(=O)NC3CCCCC3)ccc2O1,0,0,0,-,0,-
O=C(C[C@H]1CC[C@@H]2[C@H](COC[C@H](O)CN2S(=O)(=O)c2ccc(F)cc2)O1)NCc1ccc(Cl)c(Cl)c1,0,0,0,-,0,-
CC(C)=C1C(=O)NN(c2cccc(Cl)c2)C1=O,0,0,0,74,0,0
O=C(CSc1nnnn1-c1ccccc1)NCc1cccs1,-,0,0,0,0,0
CCCC(=O)Nc1ccc2c(c1)C(=O)N(C)[C@@H]1CC[C@H](CC(=O)NCC(F)(F)F)O[C@H]1CO2,0,-,0,-,0,-
COc1ccc(C(=O)NCC(=O)OCC(=O)Nc2cc([N+](=O)[O-])ccc2F)cc1,0,0,0,+,-,0
C[C@@H]1CN([C@H](C)CO)C(=O)Cc2cc(NC(=O)CCN3CCOCC3)ccc2O[C@H]1CN(C)S(=O)(=O)c1ccc(F)cc1,0,0,0,-,0,-
Cn1c(=O)c2[nH]c(NN=Cc3ccccc3)nc2n(C)c1=O,0,0,0,94.3,0,0
CC1CCN(Cc2c(C(=O)N/N=C/c3cc(Br)ccc3O)nnn2-c2nonc2N)CC1,?,-,0,0,0,0
CCC(=O)NC(c1cccs1)c1ccc2cccnc2c1O (stereo unspecified),0,0,47,0,0,0
Cc1cn(S(=O)(=O)c2ccc(Cl)cc2)c(C)n1,0,0,-,78,-,0
Cc1noc(C)c1NC(=O)Nc1cccc2c1O[C@@H](CN(C)S(=O)(=O)c1ccccc1)[C@H](C)CN([C@@H](C)CO)C2=O,0,-,0,-,0,-
SMILES,CFTR F508del cor,ARNT-TACC3 inh,PGC1a acetyl inh,CAL PDZ FP-1,miR122 inh,CAL PDZ FP-2
O=C(COC(=O)c1cccc(-n2cnnn2)c1)c1ccc(F)cc1,0,0,-,0,-,0
CC(=O)c1ccc(-c2ccc(C(=O)NCC(c3ccc(F)cc3)N3CCOCC3)o2)cc1 (stereo unspecified),0,0,0,142,0,0
CC(=O)N(C)C[C@H]1Oc2cc(-c3ccccc3C)ccc2S(=O)(=O)N([C@H](C)CO)C[C@H]1C,0,0,0,-,0,-
COc1ccccc1/C=N/NC(=O)c1cc2c(OC)c(OC)ccc2[nH]1,9.3,0,0,0,0,0
O=C(NCc1ccccc1)c1ncn[nH]1,0,0,0,112,0,0
CCOC(=O)/C=C(\C)Sc1cc(=O)oc2ccccc12,-,0,0,0,0,0
Cc1ccc(-c2ccc3c(c2)O[C@H](CN(C)Cc2cncnc2)[C@H](C)CN([C@@H](C)CO)S3(=O)=O)cc1,0,-,0,-,0,-

# Screening results (PubChem)
